Data set [1] deals with ABCB1. The conditions noted are these: ref 28 (Manceau et al.); cited from earlier work.
The next data set deals with CAR target genes. Nature of the data set: Gene expression in PBMCs after multiple doses of ezetimibe. The class given is in vivo, human. The settings on record: multiple doses of ezetimibe 10 mg, treatment period B. A digest of the protocol: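 PBMCs from 12 healthy male Caucasian volunteers aged 20–36 y, with the drug given after a fast of at least 10 h. EDTA blood (5 ml) drawn in the first 3 h of the pharmacokinetic day; spun 1,500g, 4 °C, 15 min; buffy coats pooled per subject, diluted in ice-cold PBS, Lymphoprep 700g, 30 min, room temperature. 1,500 ng total RNA reverse-transcribed; TaqMan real-time PCR for CYP2B6, UGT1A1, ABCB1, ABCC1, normalized to 18S-rRNA.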

Data set [2] deals with hepatic bilirubin metabolism. In words: Total bilirubin levels. The class given is in vivo, human.
A short description of data set [3]: Pharmacokinetics of efavirenz in healthy subjects. The settings on record: male, human, in vivo.
For data set [4], the system named is CYP2B6. In words: CYP2B6 mRNA induction in primary human hepatocytes. The class given is cell-based. The conditions noted are these: freshly isolated human hepatocytes, efavirenz 1 μmol/l, vs DMSO control.
For data set [5], the system named is CYP2B6. Nature of the data set: CAR target gene expression in PBMCs treated in vitro. In kind it is cell-based, human. The conditions noted are these: PBMCs of drug-naive individuals, 10 μmol/l, 48 h.
In data set [6] the test system is ABCB1. The data set is described as above. In kind it is cell-based, human. The conditions noted are these: PBMCs of drug-naive individuals, 10 μmol/l, 48 h.
The next data set deals with UGT1A1. Described as above. The class given is cell-based, human. The conditions noted are these: PBMCs of drug-naive individuals, 10 μmol/l, 48 h.
Data set [7] deals with CYP2B6. In words: Gene expression in PBMCs isolated from treated healthy individuals. The class given is in vivo, human. The settings on record: single dose vs steady state; P = 0.036.
The next data set relates to CYP3A4 activity. In words: Plasma 4β-hydroxycholesterol, marker of CYP3A4 activity. In kind it is in vivo, human.
The next data set deals with full-length CAR (CAR1). The settings on record: in vitro; ref 43 (Chen et al.); cited from earlier work.
Data set [8] deals with CAR variant containing the APYLT insertion. The settings on record: in vitro; ref 43 (Chen et al.); cited from earlier work.
The subject of data set [9] is ABCB1. The conditions noted are these: human intestinal cell line from colon adenocarcinoma; cited from earlier work.
Data set [10] concerns ABCB1. The conditions noted are these: cited from earlier work.
Data set [11] has as its system ABCB1. The conditions noted are these: in vivo; ref 32 (Burhenne et al.); cited from earlier work.
A further data set has as its system ABCC2. The settings on record: in vivo; ref 32 (Burhenne et al.); cited from earlier work.
The subject of another data set is CYP3A. The conditions noted are these: rats, long-term treatment; cited from earlier work.
For data set [12], the system named is ABCB1. The settings on record: rats, everted gut sacs, long-term treatment; cited from earlier work.
In data set [13] the test system is CYP3A4. The settings on record: humans, long-term treatment; ref 36 (Mouly); cited from earlier work.
A further data set relates to ABCB1 (P-gp). The settings on record: humans, long-term treatment; ref 36 (Mouly); cited from earlier work.
Data set [14] has as its system CYP3A4. The conditions noted are these: humans, long-term treatment; ref 36 (Mouly); cited from earlier work. The source holds these as a separate data set.

The AUC(0-t) is exposure summed from dosing to a finite time, without extrapolation to infinity. The term Tmax denotes the time from dosing to the highest level.

“And” between values parts separate entries of the source, which are not always exact repeats. Equal entries are not always repeated.

For `CO[C@H]1/C=C/O[C@@]2(C)Oc3c(C)c(O)c4c(O)c(c(/C=N/N5CCN(C)CC5)c(O)c4c3C2=O)NC(=O)/C(C)=C\C=C\[C@H](C)[C@H](O)[C@@H](C)[C@@H](O)[C@@H](C)[C@H](OC(C)=O)[C@@H]1C` [rifampin], the “ABCB1 induction after treatment of cells” value in the data set on ABCB1 [1] is listed as “no induction”.

As for `O=C1[C@H](CC[C@H](O)c2ccc(F)cc2)[C@@H](c2ccc(O)cc2)N1c1ccc(F)cc1` [ezetimibe], the “Impact on target gene expression in PBMCs” value with CAR target genes is on record as “did not observe an impact”. Besides, the “Impact on total bilirubin levels” value in [2] (multiple doses of ezetimibe, study days 15 and 17) was “No such impact”.

Turning to `O=C1Nc2ccc(Cl)cc2[C@@](C#CC2CC2)(C(F)(F)F)O1` [efavirenz], the “CLR gluc (renal clearance)” value in data set [3] worked out at 0.050 ± 0.054 mL/min. Moreover, the C max in data set [3] (400 mg) turned out to be 622 ± 244 ng/mL. The compound also had a CL renal in [3] (400 mg) of 0.062 ± 0.031 mL/min. In addition, the area under the curve AUC(0-t) in [3] (400 mg, AUC0–24 h) amounted to 6710 ± 2340 ng·h/mL; in data set [3] (400 mg, AUC0–120 h), 17000 ± 6390 ng·h/mL. The time to peak (Tmax) in data set [3] (400 mg, T max) was 2.4 ± 1.9 h; in data set [3] (Tmax) it was 2 to 3 h. Besides, the “CYP2B6 expression in primary human hepatocytes” value with CYP2B6 [4] is “significantly increased”. Besides, in the data set with CYP2B6 [5], the “CYP2B6 mRNA induction in PBMCs in vitro” value was “significant induction”. Moreover, in the data set with ABCB1 [6], the “ABCB1 mRNA induction in PBMCs in vitro” value is “significant induction”. Also, the “UGT1A1 mRNA induction in PBMCs in vitro” value in the data set on UGT1A1 is on record as “significant induction”. For the same compound, the “Pearson r, increase in CYP2B6 expression in PBMCs vs reduction in efavirenz AUC” value with CYP2B6 [7] was 0.61 and 0.608. Besides, the “Pearson r, change in efavirenz AUC vs change in 4β-hydroxycholesterol levels” value with CYP3A4 activity (single dose vs steady state, P = 0.052) is recorded as −0.572. Further, in the data set with CYP3A4 activity (study days 25 and 30, multiple doses of efavirenz), the 4β-hydroxycholesterol/cholesterol ratio result was “significant induction”. For the same compound, the “Total bilirubin levels after treatment” value in data set [2] (long-term efavirenz, mean ± SD, before treatment 9.82 ± 3.86, P = 0.023) worked out at 6.34 ± 2.48 mg/dL. Further, in the data set with full-length CAR (CAR1), the “Trans-activating activity toward full-length CAR (CAR1)” value is recorded as “high trans-activating activity”. Besides, in data set [8], the “Trans-activating activity toward CAR variant containing the APYLT insertion” value is recorded as “negligible activity”. For the same compound, in the data set with ABCB1 [9], the “ABCB1 expression and function in LS180 cells” value was “increased expression and function”. In addition, the “ABCB1 induction in PBMCs in vitro” value in the data set on ABCB1 [10] is recorded as “induction”. For the same compound, the “ABCB1 expression in PBMCs” value in the data set with ABCB1 [11] is “no significant induction”. Also, the “ABCC2 expression in PBMCs” value in the data set on ABCC2 was “no significant induction”. For the same compound, the “Hepatic CYP3A-mediated midazolam metabolism” value in the data set on CYP3A is “induce”. In addition, the “ABCB1-mediated intestinal efflux of rhodamine 123” value in the data set on ABCB1 [12] is “without affecting”. Also, the “CYP3A4-mediated metabolism (erythromycin breath test)” value in the data set on CYP3A4 [13] was “induction”. Also, the “Intestinal ABCB1 (P-gp) expression levels” value in the data set on ABCB1 (P-gp) is on record as “no impact”. The “Intestinal CYP3A4 expression levels” value in the data set on CYP3A4 [14] is recorded as “no impact”.

`CCC1(c2ccccc2)C(=O)NC(=O)NC1=O` [phenobarbital]: the “ABCB1 induction after treatment of cells” value in the data set on ABCB1 [1] is on record as “no induction”.

Source of the values: PMC3667667 (Clinical pharmacology and therapeutics, 2012).
